In ChEMBL document CHEMBL1921722, “In vitro and in vivo evaluation of select kahalalide F analogs with antitumor and antifungal activities” (Bioorg Med Chem, 2011):

Columns and labels:
Assay type in all cases: functional
U-251 = test: Cytotoxicity against human U251 cells assessed as cell growth at 8 uM by sulforhodamine B assay relative to control; conditions: read-out: Activity
K562 = test: Cytotoxicity against human K562 cells assessed as cell growth at 80 uM by sulforhodamine B assay relative to control; conditions: read-out: Activity
SR = test: Cytotoxicity against human SR cells assessed as cell growth at 8 nM by sulforhodamine B assay relative to control; conditions: read-out: Activity
HCC 2998 = test: Cytotoxicity against human HCC2998 cells assessed as cell growth at 8 nM by sulforhodamine B assay relative to control; conditions: read-out: Activity
SW-620 [1] = test: Cytotoxicity against human SW620 cells assessed as cell growth at 80 uM by sulforhodamine B assay relative to control; conditions: read-out: Activity
OVCAR-3 = test: Cytotoxicity against human OVCAR3 cells assessed as cell growth at 8 uM by sulforhodamine B assay relative to control; conditions: read-out: Activity
NCI-H522 [2] = test: Cytotoxicity against human NCI-H522 cells assessed as cell growth at 800 nM by sulforhodamine B assay relative to control; conditions: read-out: Activity
SW-620 [3] = test: Cytotoxicity against human SW620 cells by sulforhodamine B assay
Procedure, shortened: (§1)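 NCI Developmental Therapeutics Program 60-cell-line human tumor panel screen, run at NCI. A single-concentration pre-screen was followed by a five-concentration dose-response in 10-fold steps. GI50 is the concentration that reduces growth of treated cells to half that of untreated control cells. TGI is the concentration that completely halts growth.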

SK-MEL-28 = test: Cytotoxicity against human SK-MEL-28 cells by sulforhodamine B assay; procedure, shortened: as §1
UACC-62 = test: Cytotoxicity against human UACC62 cells assessed as cell growth at 80 nM by sulforhodamine B assay relative to control; conditions: read-out: Activity
BT-549 [4] = test: Cytotoxicity against human BT549 cells by sulforhodamine B assay
Procedure, shortened: (§2)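 Run at NCI in the DTP 60-cell-line human tumor panel by standard procedure. Compounds were first screened at a single concentration, then tested at five tenfold-spaced concentrations. GI50 is the concentration reducing treated-cell growth to half that of untreated controls; TGI is the concentration completely halting growth.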

786-0 [5] = test: Cytotoxicity against human 786-0 cells by sulforhodamine B assay; procedure, shortened: as §2
RPMI-8226 = test: Cytotoxicity against human RPMI8226 cells assessed as cell growth at 8 nM by sulforhodamine B assay relative to control; conditions: read-out: Activity
NCI-H460 = test: Cytotoxicity against human NCI-H460 cells assessed as cell growth at 800 nM by sulforhodamine B assay relative to control; conditions: read-out: Activity
IGROV-1 [6] = test: Cytotoxicity against human IGROV1 cells by sulforhodamine B assay; procedure, shortened: as §1
NCI-H522 [7] = test: Cytotoxicity against human NCI-H522 cells by sulforhodamine B assay; procedure, shortened: as §1
MDA-MB-435 = test: Cytotoxicity against human MDA-MB-435 cells assessed as cell growth at 80 uM by sulforhodamine B assay relative to control; conditions: read-out: Activity
HT-29 = test: Cytotoxicity against human HT-29 cells assessed as cell growth at 8 nM by sulforhodamine B assay relative to control; conditions: read-out: Activity
UO-31 = test: Cytotoxicity against human UO31 cells assessed as cell growth at 800 nM by sulforhodamine B assay relative to control; conditions: read-out: Activity
NCI-H226 = test: Cytotoxicity against human NCI-H226 cells assessed as cell growth at 800 nM by sulforhodamine B assay relative to control; conditions: read-out: Activity
OVCAR-8 = test: Cytotoxicity against human OVCAR8 cells by sulforhodamine B assay
Procedure, shortened: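 NCI Developmental Therapeutics Program 60-cell-line human tumor panel, standard procedure. Single-concentration prescreen first; active compounds then tested at five concentrations. GI50 is the concentration reducing growth of treated cells to half that of untreated controls.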

HOP-92 = test: Cytotoxicity against human HOP92 cells assessed as cell growth at 800 nM by sulforhodamine B assay relative to control; conditions: read-out: Activity
NCI-H522 [8] = test: Cytotoxicity against human NCI-H522 cells assessed as cell growth at 8 uM by sulforhodamine B assay relative to control; conditions: read-out: Activity
Hs-578T = test: Cytotoxicity against human Hs578T cells assessed as cell growth at 8 nM by sulforhodamine B assay relative to control; conditions: read-out: Activity
TK-10 = test: Cytotoxicity against human TK10 cells assessed as cell growth at 80 nM by sulforhodamine B assay relative to control; conditions: read-out: Activity
A498 [9] = test: Cytotoxicity against human A498 cells assessed as cell growth at 80 nM by sulforhodamine B assay relative to control; conditions: read-out: Activity; procedure, shortened: as §2
IGROV-1 [10] = test: Cytotoxicity against human IGROV1 cells assessed as cell growth at 8 uM by sulforhodamine B assay relative to control; conditions: read-out: Activity
OVCAR-4 [11] = test: Cytotoxicity against human OVCAR4 cells assessed as cell growth at 800 nM by sulforhodamine B assay relative to control; conditions: read-out: Activity
BT-549 [12] = test: Cytotoxicity against human BT549 cells assessed as cell growth at 80 nM by sulforhodamine B assay relative to control; conditions: read-out: Activity; procedure, shortened: as §2
KM12 = test: Cytotoxicity against human KM12 cells assessed as cell growth at 8 nM by sulforhodamine B assay relative to control; conditions: read-out: Activity
T47D = test: Cytotoxicity against human T47D cells assessed as cell growth at 8 nM by sulforhodamine B assay relative to control; conditions: read-out: Activity
UACC-257 = test: Cytotoxicity against human UACC257 cells assessed as cell growth at 800 nM by sulforhodamine B assay relative to control; conditions: read-out: Activity
HOP-62 [13] = test: Cytotoxicity against human HOP62 cells by sulforhodamine B assay
Procedure, shortened: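 Run by the NCI Developmental Therapeutics Program on its 60-line human tumour cell panel using the standard procedure. Compounds went through a single-concentration prescreen first, and those active by NCI criteria went on to a five-concentration growth-inhibition test. GI50 is the concentration that cuts growth of treated cells to half that of untreated control cells.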

RXF 393 = test: Cytotoxicity against human RXF393 cells assessed as cell growth at 8 nM by sulforhodamine B assay relative to control; conditions: read-out: Activity
A498 [14] = test: Cytotoxicity against human A498 cells assessed as cell growth at 8 uM by sulforhodamine B assay relative to control; conditions: read-out: Activity; procedure, shortened: as §2
786-0 [15] = test: Cytotoxicity against human 786-0 cells assessed as cell growth at 8 uM by sulforhodamine B assay relative to control; conditions: read-out: Activity; procedure, shortened: as §2
HOP-62 [16] = test: Cytotoxicity against human HOP62 cells assessed as cell growth at 800 nM by sulforhodamine B assay relative to control; conditions: read-out: Activity
OVCAR-4 [17] = test: Cytotoxicity against human OVCAR4 cells assessed as cell growth at 8 uM by sulforhodamine B assay relative to control; conditions: read-out: Activity
ACHN = test: Cytotoxicity against human ACHN cells by sulforhodamine B assay; procedure, shortened: as §2

## C/C=C1\NC(=O)[C@H](Cc2ccccc2)NC(=O)[C@@H](C(C)C)NC(=O)[C@@H]([C@@H](C)CC)NC(=O)[C@H](NC(=O)[C@H](NC(=O)[C@H](CCCNCc2ccc(N3CCOCC3)cc2)NC(=O)[C@H]2CCCN2C(=O)[C@H](NC(=O)[C@@H](NC(=O)[C@@H](NC(=O)[C@H](NC(=O)CCCC(C)C)C(C)C)[C@@H](C)O)C(C)C)C(C)C)[C@@H](C)CC)[C@@H](C)OC(=O)[C@H](C(C)C)NC1=O
U-251
  growth at 8 µM: -98%
K562
  growth at 80 µM: -39%
SR
  growth at 0.008 µM: 103%
HCC 2998
  growth at 0.008 µM: 97%
SW-620 [1]
  growth at 80 µM: -13%
OVCAR-3
  growth at 8 µM: -72%
NCI-H522 [2]
  growth at 0.8 µM: 101%
SW-620 [3]
  GI50: 1.05 µM
SW-620 [3]; read-out: pTGI (converted)
  TGI: 2.04 µM
SK-MEL-28
  GI50: 1.38 µM
SK-MEL-28; read-out: pTGI (converted)
  TGI: 2.57 µM
UACC-62
  growth at 0.08 µM: 103%
BT-549 [4]
  GI50: 1.35 µM
BT-549 [4]; read-out: pTGI (converted)
  TGI: 2.82 µM
786-0 [5]
  GI50: 1.38 µM
  LC50: 4.68 µM
786-0 [5]; read-out: pTGI (converted)
  TGI: 2.57 µM
RPMI-8226
  growth at 0.008 µM: 111%
NCI-H460
  growth at 0.8 µM: 104%
IGROV-1 [6]
  GI50: 0.813 µM
IGROV-1 [6]; read-out: pTGI (converted)
  TGI: 2 µM
NCI-H522 [7]
  GI50: 5.01 µM
  LC50: > 75.9 µM
NCI-H522 [7]; read-out: pTGI (converted)
  TGI: 33.1 µM
MDA-MB-435
  growth at 80 µM: -9%
HT-29
  growth at 0.008 µM: 92%
UO-31
  growth at 0.8 µM: 96%
NCI-H226
  growth at 0.8 µM: 104%
OVCAR-8
  GI50: 1.7 µM
  LC50: > 75.9 µM
HOP-92
  growth at 0.8 µM: 79%
NCI-H522 [8]
  growth at 8 µM: 40%
Hs-578T
  growth at 0.008 µM: 109%
TK-10
  growth at 0.08 µM: 96%
A498 [9]
  growth at 0.08 µM: 110%
IGROV-1 [10]
  growth at 8 µM: -75%
OVCAR-4 [11]
  growth at 0.8 µM: 79%
BT-549 [12]
  growth at 0.08 µM: 95%
KM12
  growth at 0.008 µM: 106%
T47D
  growth at 0.008 µM: 101%
UACC-257
  growth at 0.8 µM: 93%
HOP-62 [13]
  GI50: 1.41 µM
  LC50: 5.75 µM
HOP-62 [13]; read-out: pTGI (converted)
  TGI: 2.82 µM
RXF 393
  growth at 0.008 µM: 111%
A498 [14]
  growth at 8 µM: -51%
786-0 [15]
  growth at 8 µM: -88%
HOP-62 [16]
  growth at 0.8 µM: 95%
OVCAR-4 [17]
  growth at 8 µM: -59%
ACHN
  LC50: 4.79 µM
ACHN; read-out: GI50
  GI50: 1.27 µM
ACHN; read-out: TGI
  TGI: 2.47 µM
ACHN; read-out: pGI50 (converted)
  GI50: 1.26 µM
ACHN; read-out: pTGI (converted)
  TGI: 2.45 µM
